Only some compounds are listed: those with a hit (about 1.8% of all), similar ones and a draw of the others.
TDP2 inh – TDP2 (human) inhibition, absorbance primary screen; recombinant TDP2, T5PNP hydrolysis, p-nitrophenol absorbance 415 nm; inhibition, % at 12.8 µM; 370,000 compounds, 0.34% hits; AID 720702;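 active = inhibition above the mean of all tested compounds plus 3 SD, set per campaign, cut at about 25% in these data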
Target sequence (O95551 whole entry, looked up): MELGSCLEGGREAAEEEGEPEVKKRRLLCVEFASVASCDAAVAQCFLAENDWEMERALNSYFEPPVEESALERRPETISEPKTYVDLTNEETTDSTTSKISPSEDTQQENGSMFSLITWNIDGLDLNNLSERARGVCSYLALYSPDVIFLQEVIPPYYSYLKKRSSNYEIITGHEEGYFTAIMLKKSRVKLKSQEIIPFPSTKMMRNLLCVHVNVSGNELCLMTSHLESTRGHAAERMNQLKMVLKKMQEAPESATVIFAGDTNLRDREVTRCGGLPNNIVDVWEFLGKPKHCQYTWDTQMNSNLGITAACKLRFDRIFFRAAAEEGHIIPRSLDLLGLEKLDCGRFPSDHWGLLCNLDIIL
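Read-out basis: percent inhibition. System: recombinant human TDP2. Buffer or medium: Mg2+-containing Tris-HCl buffer, pH 7.5. Repeats: single replicate. Timing: reaction 2 h, 37 °C. Benchmarks: high control without enzyme, low control DMSO plus TDP2. Probe or stimulus: 5 mM T5PNP. Doses: 12.8 µM only. Measured by: epi absorbance of p-nitrophenol freed from T5PNP by hydrolysis.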
NSD2 HMT inh – inhibitors of human histone methyltransferase NSD2. NSD2 peptide methylation, AlphaScreen, 120 min. O96028. inhibition, % at 12.5 µM. 310,000 compounds, 0.54% hits; in the data active = inhibition above about 50%
MBD2 inh – inhibitors of human MBD2 binding to methylated oligonucleotide | TR-FRET | inhibition, % at 4.4 µM | 370,000 compounds, 0.31% hits; in the data active = inhibition above about 13%
Casp6 inh – caspase-6 (human) enzyme inhibition | P55212 | purified caspase-6, Z-VEID-R110 cleavage fluorescence | inhibition, % at 12.5 µM | 350,000 compounds, 0.53% hits;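 active = mean inhibition across replicates at least about 35%, with every replicate also reaching that limit, limit read from the data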
Target sequence (P55212 24-179 limits assumed): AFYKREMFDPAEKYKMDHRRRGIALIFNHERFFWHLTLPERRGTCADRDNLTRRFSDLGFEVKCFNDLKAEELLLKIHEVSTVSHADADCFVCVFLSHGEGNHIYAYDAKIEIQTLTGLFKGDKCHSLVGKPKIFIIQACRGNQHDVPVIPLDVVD
Target sequence (P55212 194-293 limits assumed): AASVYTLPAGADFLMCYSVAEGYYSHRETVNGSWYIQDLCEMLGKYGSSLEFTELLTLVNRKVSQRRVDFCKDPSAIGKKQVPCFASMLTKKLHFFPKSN
UHRF1 binding – UHRF1 methyl-DNA binding inhibition | Q96T88 | UHRF1 binding to methylated oligo, TR-FRET | inhibition, % at 4.4 µM | 370,000 compounds, 0.75% hits; in the data active = inhibition above about 21%;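 note: UHRF1 SRA domain binding a hemimethylated CpG hairpin DNA probe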
LEDGF integ inh – blocks HIV-1 LEDGF/p75-dependent DNA integration. inhibition, % at 3.7 µM. AID 743269. 370,000 compounds, 0.64% hits. TR-FRET IN-LEDGF/p75 DNA integration, Eu/Cy5;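 active = inhibition above the screen-wide mean plus 3 SD, cut at about 13% in these data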;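 note: signal is the Cy5 over europium emission ratio at 671 and 618 nm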
Alpha artifact – AlphaScreen assay artifact in NSD2 counter-screen; shares compounds with NSD2 HMT inh; AlphaScreen artifact counterscreen, preloaded methylated H4 peptide; AC35, µM (top dose mostly 10 µM); 1,500 compounds, 9.4% hits; AID 1053174; call rule not given here
Large screens that a line does not name were inactive (follow-up assays come after a bar, where shown).

CCOc1ccc(N)cc1OC	NSD2 HMT inh 56 | Alpha artifact inactive
COC(=O)c1c(SCC(=O)Nc2ccc(C)c(C)c2)nc(=O)[nH]c1C	NSD2 HMT inh 116 | Alpha artifact inactive
CN(C)c1ccc(C(=O)OCC(=O)NC2CCCCC2)cc1	none (no result: Casp6 inh)
O=C(CCCN1C(=O)/C(=C/c2cccs2)SC1=S)Nc1ccc(O)c(C(=O)O)c1	NSD2 HMT inh 53 (no result: TDP2 inh, MBD2 inh, Casp6 inh, UHRF1 binding, LEDGF integ inh) | Alpha artifact inactive
COc1ccc2c3c(n(C)c2c1)[C@@H](CO)N(C(=O)c1ccccc1)CC31CCN(C)CC1	none (no result: TDP2 inh, NSD2 HMT inh, MBD2 inh, UHRF1 binding, LEDGF integ inh)
O=C(NNc1cc(N2CCOCC2)nc(N2CCOCC2)n1)c1ccc([N+](=O)[O-])cc1	NSD2 HMT inh 129 | Alpha artifact inactive
COCCNC(=O)c1ccc(CN2CCc3ccccc3C2)cc1	NSD2 HMT inh 56 | Alpha artifact inactive
CN1c2ccccc2N(C)C1(C)c1ccccc1	NSD2 HMT inh 54 | Alpha artifact inactive
C[C@@H]1CCCCO[C@H](CN(C)Cc2ccc(C(=O)O)cc2)[C@H](C)CN([C@H](C)CO)C(=O)c2cc(NC(=O)c3ccncc3)ccc2O1	none (no result: TDP2 inh, NSD2 HMT inh, MBD2 inh, UHRF1 binding, LEDGF integ inh)
C(=N\Nc1ccccn1)/c1cccnc1	none
Cc1ccc(S(=O)(=O)N(C)C[C@@H]2Oc3ccc(NC(=O)CCC(F)(F)F)cc3CC(=O)N([C@H](C)CO)C[C@@H]2C)cc1	none (no result: TDP2 inh, NSD2 HMT inh, MBD2 inh, UHRF1 binding, LEDGF integ inh)
CCN(CC)CCCN=C(C)C1=C(O)c2ccccc2C1=O	NSD2 HMT inh 66 | Alpha artifact inactive
C/C(CC(=O)Nc1ccccn1)=N\NC(=O)C(=O)Nc1cccc(Cl)c1C	NSD2 HMT inh 60 (no result: Casp6 inh) | Alpha artifact inactive
Cc1c(N=NC2=C(O)CC(C)(C)CC2=O)c(=O)n(-c2ccccc2)n1C	NSD2 HMT inh 96 | Alpha artifact inactive
Cc1cccc(C(=O)NCc2nnc(SCC(=O)Nc3nnc(C)s3)n2C)c1	NSD2 HMT inh 90 | Alpha artifact inactive
O=C(Nc1ccc(F)cc1)N[C@H]1CC[C@@H](CCNS(=O)(=O)c2ccccc2F)O[C@@H]1CO	none (no result: TDP2 inh, NSD2 HMT inh, MBD2 inh, UHRF1 binding, LEDGF integ inh)
CCS(=O)(=O)N1CC(=O)N2[C@H](C1)[C@@H](c1ccc(C#CCC(C)C)cc1)[C@@H]2CO	none (no result: TDP2 inh, NSD2 HMT inh, MBD2 inh, UHRF1 binding, LEDGF integ inh)
O=C(NNC(=S)Nc1ccccc1)c1ccco1	NSD2 HMT inh 119 (no result: Casp6 inh) | Alpha artifact inactive
CC(C)CN(CCNC(=O)CN1C(=O)COc2ccc(S(=O)(=O)N3CCOCC3)cc21)CC(C)C	none
CCCCn1cnc2c(=S)nc(N)[nH]c21	NSD2 HMT inh 57 | Alpha artifact inactive
CCCC(=O)N1CCC2(CC1)CN(Cc1cccnc1)[C@@H](CO)c1[nH]c3cc(OC)ccc3c12	none (no result: TDP2 inh, NSD2 HMT inh, MBD2 inh, UHRF1 binding, LEDGF integ inh)
COc1nc(C)cc(C)c1S(=O)(=O)c1ccc(Cl)cc1	none
C/C(CC(=O)Nc1ccc2ccccc2c1)=N\NC(=O)c1ccc(O)c(O)c1	NSD2 HMT inh 111 | Alpha artifact inactive
FC(F)(F)c1ccc(N/N=C/c2cccnc2)nc1	NSD2 HMT inh 116 | Alpha artifact inactive
CNS(=O)(=O)c1cc(N)ccc1C	none
CN(C)CC(=O)Nc1ccc2c(c1)[C@@H]1C[C@H](CC(=O)NCc3cc(F)ccc3F)O[C@H](CO)[C@@H]1O2	none (no result: TDP2 inh, NSD2 HMT inh, MBD2 inh, UHRF1 binding, LEDGF integ inh)
Cc1noc(C)c1S(=O)(=O)Nc1ccc2c(c1)C(=O)N([C@@H](C)CO)C[C@@H](C)[C@H](CN(C)S(C)(=O)=O)OCCCC[C@@H](C)O2	none (no result: TDP2 inh, NSD2 HMT inh, MBD2 inh, UHRF1 binding, LEDGF integ inh)
CN(C)c1cccc2c1C(=O)c1ccccc1C2=O	NSD2 HMT inh 60 | Alpha artifact 2.2µM
NC(=O)C1Cc2ccccc2CN1S(=O)(=O)c1ccc(Cl)s1 (stereo not drawn)	NSD2 HMT inh 89 | Alpha artifact inactive
CCN(CC)CCNC(=O)CN1C(=O)COc2ccc(S(=O)(=O)N3CCOCC3)cc21	NSD2 HMT inh 81 | Alpha artifact inactive
Cc1cc(Cl)cc(Br)c1OCCCN1C(=O)NC(C)(C)C1=O	NSD2 HMT inh 73 (no result: Casp6 inh) | Alpha artifact inactive
Cc1ccc(S(=O)(=O)N(C)C[C@@H]2Oc3c(NC(=O)c4nc5ccccc5s4)cccc3C(=O)N([C@@H](C)CO)C[C@@H]2C)cc1	none (no result: TDP2 inh, NSD2 HMT inh, MBD2 inh, UHRF1 binding, LEDGF integ inh)
CCCN(CCC)CCNC(=O)c1cc2c(-c3ccccc3F)nn(C)c2s1	NSD2 HMT inh 53 | Alpha artifact inactive
O=C(NCc1ccc(F)cc1)C1CCCN1S(=O)(=O)c1ccccc1C(F)(F)F (stereo not drawn)	NSD2 HMT inh 137 | Alpha artifact inactive
COc1ccc(C[C@@H]2CCc3cnnn3COC[C@H](CC(C)C)NC2=O)cc1	none (no result: TDP2 inh, NSD2 HMT inh, MBD2 inh, UHRF1 binding, LEDGF integ inh)
COc1ccc2c(CC(=O)N[C@@H](Cc3ccccc3)C(=O)O)cc(=O)oc2c1C	none
CNC(=S)N/N=C/c1ccc(-c2cccc(C(=O)O)c2)o1	none
CCC(=O)Nc1ccc(NC(=S)NC(=O)/C=C/c2ccco2)cc1	none
C[C@H]1CCCCO[C@@H](CN(C)C(=O)Nc2ccc3c(c2)OCO3)[C@@H](C)CN([C@@H](C)CO)C(=O)c2cc(NS(=O)(=O)c3cn(C)cn3)ccc2O1	none (no result: TDP2 inh, NSD2 HMT inh, MBD2 inh, UHRF1 binding, LEDGF integ inh)
C=CCn1c(SCC(C)=O)nc2scc(-c3ccco3)c2c1=O	none
CC(=O)[C@]12O[C@@]3(COC[C@H](c4ccccc4)N3C1=O)[C@H]1C(=O)N(c3ccccc3)C(=O)[C@H]12	none (no result: TDP2 inh, NSD2 HMT inh, MBD2 inh, UHRF1 binding, LEDGF integ inh)
CCCNC(=O)[C@@H]1[C@@H](CO)[C@@H]2Cn3c(cccc3=O)[C@@H]2N1Cc1cccc(F)c1	none (no result: TDP2 inh, NSD2 HMT inh, MBD2 inh, UHRF1 binding, LEDGF integ inh)
Cc1ccc(S(=O)(=O)/N=C2\C=C(NS(=O)(=O)c3ccccc3)C(=O)c3ccccc32)cc1	NSD2 HMT inh 105, LEDGF integ inh 16 | Alpha artifact 9.9µM
CS(=O)(=O)NCCCNc1ccc(Cl)cc1[N+](=O)[O-]	none (no result: Casp6 inh)
COCC(=O)N1[C@@H]2c3cccc(=O)n3C[C@@H]2[C@@H](CO)[C@@H]1C(=O)NCc1ccccc1	none (no result: TDP2 inh, NSD2 HMT inh, MBD2 inh, UHRF1 binding, LEDGF integ inh)
Cc1c([N+](=O)[O-])cc(N2C(=O)C=CC2=O)cc1[N+](=O)[O-]	NSD2 HMT inh 55 (no result: TDP2 inh, MBD2 inh, UHRF1 binding, LEDGF integ inh) | Alpha artifact inactive
COc1cc(/C=C2\C(=N)N3N=C(C)SC3=NC2=O)cc(OC)c1OCCOc1ccccc1C	none
COc1ccc(S(=O)(=O)N(C)C[C@H]2Oc3ccc(NS(=O)(=O)c4ccc(F)cc4)cc3C(=O)N([C@@H](C)CO)C[C@@H]2C)cc1	none (no result: TDP2 inh, NSD2 HMT inh, MBD2 inh, UHRF1 binding, LEDGF integ inh)
COc1ccc(-c2nn(-c3ccccc3)cc2C(=O)Nc2ccc(C(=O)O)cc2)cc1	NSD2 HMT inh 73 | Alpha artifact inactive
CCNCCNc1ccc(Cl)cc1[N+](=O)[O-]	NSD2 HMT inh 64 (no result: Casp6 inh) | Alpha artifact inactive
N#Cc1cc(-c2ccccc2)cnc1Sc1ccc(Cl)cc1	NSD2 HMT inh 112 (no result: Casp6 inh) | Alpha artifact inactive
COc1cc2c(cc1OC)CN(C(=O)CCc1c[nH]c3ccccc13)[C@H](C(=O)O)C2	none
COc1ccc(-c2csc(Nc3ccc(S(=O)(=O)Nc4cc(C)on4)cc3)n2)cc1C	NSD2 HMT inh 63 | Alpha artifact inactive
CC1=NN(C(N)=S)C(=O)C1N=Nc1ccc(C)cc1C (stereo not drawn)	none (no result: Casp6 inh)
CCOC(=O)CCCCC(=O)c1[nH]c(=O)[nH]c1CSc1nc2ccccc2[nH]1	NSD2 HMT inh 100 (no result: Casp6 inh) | Alpha artifact inactive
CCOC(=O)c1cc(-c2ccc(F)cc2)nc2c1c(=O)[nH]c(=O)n2Cc1ccccc1	NSD2 HMT inh 86 | Alpha artifact inactive
CCOC(=O)c1[nH]c(=O)[nH]c1CSc1nc(C)cc(C)n1	none (no result: Casp6 inh)

High-throughput results (PubChem BioAssay)
